According to ChEMBL document CHEMBL3596114, “SAR refinement of antileishmanial N(2),N(4)-disubstituted quinazoline-2,4-diamines” (Bioorg Med Chem, 2015):
pEC50: −log10 of the molar value.

Columns and labels:
[1] = Cytotoxicity against mouse J774A.1 cells assessed as inhibition of cell viability after 72 hrs by MTT assay; assay type: cell-based; details: J774.A1, 72 h
Method in brief: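 J774A.1 murine macrophages were grown in RPMI with 10% FBS and penicillin/streptomycin at 37 °C, 5% CO2, and plated at 5 × 10^3 cells/well with serial compound dilutions for 72 h. MTT was added for 2 h, then cells were lysed with 10% SDS in 50% DMF for 3–5 h and read at 570 nm. EC50 came from a four-parameter fit, at least three independent experiments, podophyllotoxin control.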

[2] = Selectivity index, ratio of EC50 for mouse J774A.1 cells to EC50 for of beta-lactamase expressing Leishmania donovani MHOM/ET/67/L82 infected in CD-1 mouse peritoneal macrophages
Leishmania donovani [3] = test: Antileishmanial activity against […] forms of beta-lactamase expressing Leishmania donovani MHOM/ET/67/L82 infected in CD-1 mouse peritoneal macrophages assessed as inhibition of beta-lactamase activity after 3 days by spectrophotometer assay; assay type: functional, organism-based; details: MHOM/ET/67/L82, 72 h
Method in brief: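 Intracellular L. donovani assay in macrophages run by an earlier method, with amphotericin B as the control drug. EC50 is the mean ± standard deviation of at least three independent experiments. Where a mean could not be obtained, the value comes from at least two determinations.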

Liver [4] = test: Cmax in Swiss-Webster mouse liver at 10 mg/kg, ip after 4 hrs by UPLC-MS/MS analysis; assay type: ADME, organism-based; parameters: dose 10 mg/kg, route intraperitoneal; details: in vivo
Method in brief: (§1)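 Male Swiss Webster mice got a single 10 mg/kg ip dose in DMSO/PEG400/ethanol/water vehicle. Liver and spleen were excised at 4 and 12 h, rinsed, frozen and homogenized in water (liver 3-fold, spleen 4-fold dilution). Tissue concentrations were measured by UPLC-MS/MS (calibration 0.025–25 μM), triplicate determinations.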

[5] = Apparent volume of distribution in Swiss-Webster mouse plasma at 10 mg/kg, ip by UPLC-MS/MS analysis; assay type: ADME, organism-based; details: read-out: Vz/F
Method in brief: (§2)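 Male Swiss Webster mice (20–25 g) got a single ip dose of 10 mg/kg in DMSO/PEG400/ethanol/water (0.5:5:1:3.5, v/v). Blood was drawn at 0.25–12 h, n = 3 per time point, and plasma was extracted with methanol-water plus internal standard. Samples were run by UPLC-MS/MS in SRM positive mode (calibration 0.025–25 μM). AUC, Cmax, Tmax, terminal t1/2 and Vz/F came from noncompartmental analysis.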

Liver [6] = test: Half-life in mouse liver microsomes by UPLC analysis; assay type: ADME
Method in brief: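 Pooled mouse liver microsomes with NADPH were incubated and the parent compound quantified by UPLC-MS/MS. Half-life was obtained by fitting one-phase exponential decay to percent substrate remaining versus time.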

[7] = AUC in Swiss-Webster mouse plasma at 10 mg/kg, ip by UPLC-MS/MS analysis; assay type: ADME, organism-based; method in brief: as §2
[8] = Tmax in Swiss-Webster mouse plasma at 10 mg/kg, ip by UPLC-MS/MS analysis; assay type: ADME, organism-based; method in brief: as §2
Mus musculus [9] = test: Toxicity in BALB/c mouse assessed as induction of adverse events at 10 mg/kg/day, ip administered for 5 days; assay type: organism-based; details: in vivo, 120 h
Method in brief: (§3)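 Female BALB/c mice were dosed ip daily for 5 days at 10 or 30 mg/kg/day and observed for adverse effects.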

[10] = Cmax in Swiss-Webster mouse liver at 10 mg/kg, ip after 12 hrs by UPLC-MS/MS analysis; assay type: ADME, organism-based; parameters: dose 10 mg/kg, route intraperitoneal; details: read-out: Cmax; method in brief: as §1
Plasma = test: Cmax in Swiss-Webster mouse plasma at 10 mg/kg, ip by UPLC-MS/MS analysis; assay type: ADME, organism-based; parameters: dose 10 mg/kg, route intraperitoneal; details: in vivo; method in brief: as §2
Spleen = test: Cmax in Swiss-Webster mouse spleen at 10 mg/kg, ip after 4 hrs by UPLC-MS/MS analysis; assay type: ADME, organism-based; parameters: dose 10 mg/kg, route intraperitoneal; details: in vivo; method in brief: as §1
[11] = Cmax in Swiss-Webster mouse spleen at 10 mg/kg, ip after 12 hrs by UPLC-MS/MS analysis; assay type: ADME, organism-based; parameters: dose 10 mg/kg, route intraperitoneal; details: read-out: Cmax; method in brief: as §1
Mus musculus [12] = test: Toxicity in BALB/c mouse assessed as induction of adverse events at 30 mg/kg/day, ip administered for 5 days; assay type: organism-based; details: in vivo, 120 h; method in brief: as §3
[13] = Half-life in Swiss-Webster mouse plasma at 10 mg/kg, ip by UPLC-MS/MS analysis; assay type: ADME, organism-based; method in brief: as §2
Leishmania donovani [14] = test: Antileishmanial activity against Leishmania donovani infected in visceral leishmaniasis BALB/c mouse model assessed as reduction of liver parasitemia at 10 mg/kg/day, ip administered for 5 days; assay type: functional; details: 120 h
Method in brief: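 Acute murine visceral leishmaniasis model in female BALB/c mice (6–8 weeks). […] Liver parasitemia was expressed as % inhibition versus infected controls.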

Row | SMILES | pEC50 [1] | selectivity ratio [2] | pEC50 (Leishmania donovani [3]) | further results
1 | COc1ccc(CNc2nc(NCc3ccc(OC)cc3)c3ccccc3n2)cc1 | 5.66 | 0.37 | 5.22 | 
2 | Clc1ccc(CNc2nc(NCc3ccccc3)nc3ccccc23)cc1 | 5.34 | 5.6 | 6.09 | 
3 | CC(C)Nc1nc(NCc2ccccc2)nc2ccccc12 | 5.14 | 19 | 6.42 | Cmax (Liver [4]): 20.2 µM; Vd/F [5]: 1.15 L/kg; t1/2 (Liver [6]): 0.7 h; AUC(0-inf) [7]: 7.14 µM·h; Tmax [8]: 0.25 h; Activity (Mus musculus [9]): Non-toxic; concentration at 12 h [10]: 0.54 µM; Cmax (Plasma): 2.15 µM; Cmax (Spleen): 16.5 µM; concentration at 12 h [11]: 0.18 µM; Activity (Mus musculus [12]): Toxic; half-life [13]: 2.1 h; inhibition in vivo at 10 mg/kg/day (Leishmania donovani [14]): 23.8%
4 | COc1ccc(CNc2nc(NCc3ccccc3)nc3ccccc23)cc1 | 5.28 | 2.1 | 5.60 | 
5 | CNc1nc(NC(C)C)nc2ccccc12 |  |  | < 4.60 | 
6 | CNc1nc(NC2CCCC2)nc2ccccc12 | 4.41 | 8.9 | 5.36 | 
7 | Cc1ccc(CNc2nc(NCc3ccccc3)nc3ccccc23)cc1 | 5.68 | 5.4 | 6.41 | 
8 | c1ccc(CNc2nc(OCc3ccccc3)c3ccccc3n2)cc1 | 5.48 | 5.1 | 6.19 | 
9 | COc1cc([C@@H]2c3cc4c(cc3[C@H](O)[C@H]3COC(=O)[C@H]23)OCO4)cc(OC)c1OC [PODOFILOX] | 7.68 |  |  | 
10 | CNc1nc(NCc2ccccc2)nc2ccccc12 | 4.82 | 100 |  | 
11 | CCCCCCCCCCCCCCCCOP(=O)([O-])OCC[N+](C)(C)C [MILTEFOSINE] |  |  |  | inhibition in vivo at 10 mg/kg/day (Leishmania donovani [14]): 93.6%
12 | CC(C)Nc1nc(NCc2ccco2)c2ccccc2n1 | 4.77 |  |  | 
13 | CNc1nc(NC)c2ccccc2n1 | < 3.88 | > 17.5 | 5.12 | 
14 | C[C@@H]1[C@H](O)[C@@H](C)/C=C/C=C/C=C/C=C/C=C/C=C/C=C/[C@H](O[C@@H]2O[C@H](C)[C@@H](O)[C@H](N)[C@@H]2O)C[C@@H]2O[C@](O)(C[C@@H](O)C[C@@H](O)[C@H](O)CC[C@@H](O)C[C@@H](O)CC(=O)O[C@H]1C)C[C@H](O)[C@H]2C(=O)O [AMPHOTERICIN B] |  |  | 7.39 | 
15 | c1coc(CNc2nc(NC3CCCCC3)nc3ccccc23)c1 | 5.28 | 1.3 | 5.40 | 
16 | CC(C)Nc1nc(NC(C)C)c2ccccc2n1 | < 4.52 | > 13 | 5.64 | 
17 | Cc1ccccc1-c1nc(NCc2ccccc2)nc2ccccc12 |  |  | < 5.00 | 
18 | CNc1nc(NCc2ccco2)c2ccccc2n1 |  |  | < 4.60 | 
19 | CC(C)Nc1nc(NCC2CCCO2)c2ccccc2n1 (stereo unspecified) | 4.34 | 5.2 | 5.05 | 

Row | SMILES | pEC50 [1] | selectivity ratio [2] | pEC50 (Leishmania donovani [3]) | further results
20 | Cc1ccc(CNc2nc(NCc3ccc(C)cc3)c3ccccc3n2)cc1 | 5.54 | 2.6 | 5.96 | 
21 | Cc1ccccc1-c1nc(NCc2ccccc2)c2ccccc2n1 |  |  | < 5.00 | 
22 | CCNc1nc(NC(C)C)nc2ccccc12 | < 4.52 | > 4.8 | 5.20 | 
23 | c1ccc(CNc2nc(NCc3ccccc3)c3ccccc3n2)cc1 | 5.26 |  |  | 
24 | CC(C)Nc1nc(Nc2ccccc2)c2ccccc2n1 | 4.92 | 6.3 | 5.72 | 
25 | CNc1nc(NCCO)nc2ccccc12 |  |  | < 4.60 | 
26 | CCNc1nc(NC)c2ccccc2n1 |  |  | < 4.60 | 
27 | c1coc(CNc2nc(NC3CCCC3)nc3ccccc23)c1 |  |  | < 4.60 | 
28 | CNc1nc(NCc2ccco2)nc2ccccc12 |  |  | 4.70 | 
29 | Clc1ccc(CNc2nc(NCc3ccccc3)c3ccccc3n2)cc1 | 5.49 | 5.2 | 6.21 | Cmax (Liver [4]): 25.3 µM; Vd/F [5]: 22.3 L/kg; t1/2 (Liver [6]): 1.47 h; AUC(0-inf) [7]: 15.7 µM·h; Tmax [8]: 0.5 h; Activity (Mus musculus [9]): Non-toxic; concentration at 12 h [10]: 8.51 µM; Cmax (Plasma): 1.4 µM; Cmax (Spleen): 26.6 µM; concentration at 12 h [11]: 11.4 µM; Activity (Mus musculus [12]): Toxic; half-life [13]: 9.3 h; inhibition in vivo at 10 mg/kg/day (Leishmania donovani [14]): 12%
30 | Cc1ccc(CNc2nc(NCc3ccccc3)c3ccccc3n2)cc1 | 5.35 | 5.1 | 6.05 | 
31 | CC(C)Nc1nc(NCc2ccco2)nc2ccccc12 | 5.08 | 0.75 | 4.96 | 
32 | c1coc(CNc2nc(NC3CCC3)nc3ccccc23)c1 |  |  | < 4.60 | 
33 | COc1ccc(CNc2nc(NCc3ccccc3)c3ccccc3n2)cc1 | 5.39 | 5.7 | 6.14 | 
34 | CC(C)Nc1nc(NC2CC2)c2ccccc2n1 | 4.51 | 5.1 | 5.21 | 
35 | CC(C)Nc1nc(NC2CC2)nc2ccccc12 | < 4.40 | > 5 | 5.10 | 
36 | c1ccc(CNc2nc(-c3ccccc3)c3ccccc3n2)cc1 |  |  | < 5.00 | 
37 | CC(C)Nc1nc(NCc2ccccc2)c2ccccc2n1 | 5.17 | 3.4 | 5.70 | 
